Series [1] relates to Mycobacterium tuberculosis. The experiment in a line: Antimycobacterial activity against Mycobacterium tuberculosis H37Rv after 30 days by agar microdilution method. Type of series: functional. The method in brief:
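Virulent M. tuberculosis H37Rv strain tested by agar microdilution. Isoniazid and ethambutol served as reference drugs. Read-out is the MIC.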

The subject of a further series is Vero. The experiment in a line: Cytotoxicity against african green monkey Vero cells at 10 times MIC of Mycobacterium tuberculosis H37Rv after 24 hrs by MTS assay. Type of series: cell-based. As to conditions: chlorocebus sabaeus. Background: Tetrazolium dyes change colour on reduction, which living cells bring about.
Series [2] in a line: Cytotoxicity against mouse bone marrow macrophages at 10 times MIC after 48 hrs by MTS assay. Format: cell-based. Conditions: macrophage.
Series [3] has as its system Mycobacterium tuberculosis. The experiment in a line: Antimycobacterial activity against Mycobacterium tuberculosis H37Rv infected in mouse bone marrow macrophages assessed as intracellular growth inhibition at 3.12 ug/ml after 4 days. Type of series: functional. Conditions: 96 h, read-out: GI.
In series [4] the target is T1, Glycogen phosphorylase, liver form (Rattus norvegicus) (UniProt P09811).
T1 sequence (whole entry): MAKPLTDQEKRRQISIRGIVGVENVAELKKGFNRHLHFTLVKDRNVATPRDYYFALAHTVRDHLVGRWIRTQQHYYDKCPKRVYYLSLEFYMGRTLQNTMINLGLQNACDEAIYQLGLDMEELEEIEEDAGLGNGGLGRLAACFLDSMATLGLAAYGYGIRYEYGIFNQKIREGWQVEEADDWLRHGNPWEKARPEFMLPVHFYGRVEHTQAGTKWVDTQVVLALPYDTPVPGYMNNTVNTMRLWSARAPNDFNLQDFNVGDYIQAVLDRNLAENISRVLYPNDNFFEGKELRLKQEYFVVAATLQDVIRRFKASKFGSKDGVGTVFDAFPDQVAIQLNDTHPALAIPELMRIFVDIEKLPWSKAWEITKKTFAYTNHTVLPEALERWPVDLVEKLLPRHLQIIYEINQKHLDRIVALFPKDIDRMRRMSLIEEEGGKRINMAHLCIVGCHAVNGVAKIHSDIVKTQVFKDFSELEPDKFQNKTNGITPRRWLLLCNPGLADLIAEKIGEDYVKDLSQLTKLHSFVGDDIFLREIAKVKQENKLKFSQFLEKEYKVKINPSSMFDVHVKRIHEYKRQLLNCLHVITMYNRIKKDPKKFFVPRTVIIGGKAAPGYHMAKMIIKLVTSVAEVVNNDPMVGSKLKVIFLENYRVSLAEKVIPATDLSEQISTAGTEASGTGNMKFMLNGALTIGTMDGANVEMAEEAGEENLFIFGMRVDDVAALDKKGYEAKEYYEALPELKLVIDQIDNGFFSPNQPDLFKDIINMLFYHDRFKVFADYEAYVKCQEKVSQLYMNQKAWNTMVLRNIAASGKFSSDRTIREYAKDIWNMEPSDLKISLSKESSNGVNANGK
The experiment in a line: Inhibition of Wistar rat liver glycogen phosphorylase at 100 uM after 30 mins.

Series [5] deals with Mycobacterium tuberculosis. The experiment in a line: Antimycobacterial activity against Mycobacterium tuberculosis H37Rv infected in mouse bone marrow macrophages assessed as intracellular growth inhibition after 4 days. Type of series: functional.
The species named for a further series is Rattus norvegicus. The experiment in a line: Inhibition of albino rat intestine alpha-glucosidase using p-nitrophenyl-alpha-D-glucopyranoside as substrate at 100 uM.

Converted amounts (≈) assume the structure as drawn. A value given as a limit tells only on which side of the number the result lay.

On to `Nc1nc2c(c(-c3ccc(F)cc3)n1)CCC/C2=C\c1ccc(F)cc1`, for which, in series [1], the MIC (as a rule, the lowest concentration found to suppress growth) is 12.5 mg/L (≈ 35.8 µM).
The same measure, in the same setting: for `Nc1nc(Cc2ccco2)c2c(n1)/C(=C/Cc1ccco1)CCC2` the value was greater than 12.5 mg/L.
As for `Nc1nc2c(c(-c3ccc4ccccc4c3)n1)CCCC/C2=C\c1ccc2ccccc2c1`, the Activity entry (in the series on Vero; in series [2]) was “Non-toxic” in each case. Besides, the lowest concentration to inhibit growth in series [1] (MIC) was 3.12 mg/L (≈ 7.3 µM). Moreover, the inhibition of growth at 3.12 µg/mL in series [3] came to 58%.
In the case of `Nc1nc2c(c(-c3ccc(OCc4ccccc4)cc3)n1)CCC/C2=C\c1ccc(OCc2ccccc2)cc1`, the inhibition – broadly, the change of the read-out against control, counted positive when it falls – in series [4] was -0.87%. In series [1], this molecule registered a minimal inhibitory concentration (MIC) greater than 12.5 mg/L.
Consider `Nc1nc2c(c(-c3cccc4ccccc34)n1)CCCC/C2=C\c1cccc2ccccc12`, for which, in series [1], the minimal inhibitory concentration (MIC) is greater than 12.5 mg/L.
Consider `NNC(=O)c1ccncc1` [ISONIAZID], for which the MIC in series [1] came to 0.75 mg/L (≈ 5.47 µM). In addition, the “growth inhibition (GI)” value in series [5] is “>=99%”.
Regarding `Nc1nc2c(c(-c3ccc(Br)cc3)n1)CCCC/C2=C\c1ccc(Br)cc1`, in series [1], the MIC is greater than 12.5 mg/L. In addition, in the series filed under Rattus norvegicus, the inhibition was -5.86%.
Consider `Nc1nc(Cc2ccco2)c2c(n1)/C(=C/Cc1ccco1)CCCC2`, for which the inhibition is 34.3% in series [4] and -4.87% in the series filed under Rattus norvegicus. The minimum inhibitory concentration (MIC) in series [1] is greater than 12.5 mg/L.
Molecule `Nc1nc2c(c(-c3ccc(Cl)cc3)n1)CCC/C2=C\c1ccc(Cl)cc1` yielded an MIC in series [1] greater than 12.5 mg/L.
For `Nc1nc2c(c(-c3cccc4ccccc34)n1)CCC/C2=C\c1cccc2ccccc12`, the inhibition came out at 11.3% in series [4] and 13.7% in the series filed under Rattus norvegicus. The molecule also yielded an MIC in series [1] of 12.5 mg/L (≈ 30.2 µM).
`COc1ccc(/C=C2\CCCCc3c2nc(N)nc3-c2ccc(OC)cc2)cc1` displayed a minimum inhibitory concentration (MIC) in series [1] greater than 12.5 mg/L.
On to `Nc1nc2c(c(-c3ccc(Cl)cc3)n1)CCCC/C2=C\c1ccc(Cl)cc1`, for which the MIC in series [1] was greater than 12.5 mg/L. In addition, in the series filed under Rattus norvegicus, the inhibition was found to be 11.4%.
In the case of `Nc1nc2c(c(-c3ccccc3)n1)CCC/C2=C\c1ccccc1`, the inhibition in series [4] is -6.1%. This molecule also came in with a minimal inhibitory concentration (MIC) in series [1] of 6.25 mg/L (≈ 19.9 µM).
`Nc1nc2c(c(-c3ccc4ccccc4c3)n1)CCC/C2=C\c1ccc2ccccc2c1`: the inhibition is -5% in series [4] and -6% in the series listed under Rattus norvegicus. Further, in series [1], inhibition of growth (MIC) required 6.25 mg/L (≈ 15.1 µM).
`COc1ccc(/C=C2\CCCCc3c2nc(N)nc3-c2ccc(OC)c(OC)c2)cc1OC`: in series [1], it took 6.25 mg/L (≈ 14 µM) to inhibit growth (MIC). Besides, the inhibition in the series filed under Rattus norvegicus was -6.4%.
Take `COc1ccc(/C=C2\CCCc3c2nc(N)nc3-c2ccc(OC)cc2)cc1`: in series [4], the inhibition was -10%. This molecule also returned an MIC in series [1] greater than 12.5 mg/L.
`Nc1nc2c(c(-c3ccc(Br)cc3)n1)CCC/C2=C\c1ccc(Br)cc1`: it took 12.5 mg/L (≈ 26.5 µM) to inhibit growth in series [1] (MIC).
In series [1], `COc1cc(/C=C2\CCCc3c2nc(N)nc3-c2cc(OC)c(OC)c(OC)c2)cc(OC)c1OC` registered a minimal inhibitory concentration (MIC) greater than 12.5 mg/L.
The same measure, in the same setting: the figure for `COc1ccc(/C=C2\CCCc3c2nc(N)nc3-c2ccc(OC)c(OC)c2)cc1OC` is greater than 12.5 mg/L; for `COc1cc(/C=C2\CCCCc3c2nc(N)nc3-c2cc(OC)c(OC)c(OC)c2)cc(OC)c1OC` it is greater than 12.5 mg/L; for `CC[C@@H](CO)NCCN[C@@H](CC)CO` [ETHAMBUTOL] it is 3.25 mg/L (≈ 15.9 µM).
In turn, `Nc1nc2c(c(-c3ccccc3)n1)CCCC/C2=C\c1ccccc1` returned an MIC in series [1] greater than 12.5 mg/L. In addition, the inhibition in the series listed under Rattus norvegicus was -0.07%.

These data come from ChEMBL document CHEMBL1806375, “Synthesis, molecular modeling and bio-evaluation of cycloalkyl fused 2-aminopyrimidines as antitubercular and antidiabetic agents” (Bioorg Med Chem Lett, 2011).
